Legend:
Mu-type opioid receptor = Mu-type opioid receptor (Rattus norvegicus, UniProt P33535); experiment: Relative affinity against Opioid receptor mu 1 in thalamus using [3H]DAMGO as radioligand; assay type: tissue-based
Summary of the method: (§1)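 Radioligand competition binding was run per earlier published conditions. Inhibition was screened at 100 nM and 10 µM. Incubated tubes were filtered through glass-fibre filters on a vacuum manifold. Nonspecific binding was counts bound in the presence of a saturating concentration of an established competing ligand. Reference drugs were run in parallel as positive controls.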

D(2) dopamine receptor = D(2) dopamine receptor (Rattus norvegicus, UniProt P61169); experiment: relative affinity against Dopamine receptor D2 in striatum using [3H]YM-09151-2 as radioligand; assay type: tissue-based; summary of the method: as §1
Sequence of D(2) dopamine receptor (P61169 whole entry): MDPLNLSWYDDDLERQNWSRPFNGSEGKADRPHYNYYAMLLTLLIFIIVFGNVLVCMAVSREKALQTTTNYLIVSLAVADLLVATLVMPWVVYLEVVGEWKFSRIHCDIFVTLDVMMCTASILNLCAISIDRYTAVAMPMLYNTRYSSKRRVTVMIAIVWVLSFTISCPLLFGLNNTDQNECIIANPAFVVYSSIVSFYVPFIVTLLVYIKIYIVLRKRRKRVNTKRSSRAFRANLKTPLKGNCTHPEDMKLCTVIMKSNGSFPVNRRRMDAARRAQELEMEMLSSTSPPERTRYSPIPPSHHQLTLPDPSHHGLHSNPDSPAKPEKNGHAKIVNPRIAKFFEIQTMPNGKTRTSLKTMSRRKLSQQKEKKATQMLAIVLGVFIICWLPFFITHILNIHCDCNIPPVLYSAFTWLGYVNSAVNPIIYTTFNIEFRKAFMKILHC

D(1A) dopamine receptor = D(1A) dopamine receptor (Rattus norvegicus, UniProt P18901); experiment: Relative affinity for Dopamine receptor D1 in striatum using [3H]SCH-23390; assay type: tissue-based; summary of the method: as §1
Sequence of D(1A) dopamine receptor (P18901 whole entry): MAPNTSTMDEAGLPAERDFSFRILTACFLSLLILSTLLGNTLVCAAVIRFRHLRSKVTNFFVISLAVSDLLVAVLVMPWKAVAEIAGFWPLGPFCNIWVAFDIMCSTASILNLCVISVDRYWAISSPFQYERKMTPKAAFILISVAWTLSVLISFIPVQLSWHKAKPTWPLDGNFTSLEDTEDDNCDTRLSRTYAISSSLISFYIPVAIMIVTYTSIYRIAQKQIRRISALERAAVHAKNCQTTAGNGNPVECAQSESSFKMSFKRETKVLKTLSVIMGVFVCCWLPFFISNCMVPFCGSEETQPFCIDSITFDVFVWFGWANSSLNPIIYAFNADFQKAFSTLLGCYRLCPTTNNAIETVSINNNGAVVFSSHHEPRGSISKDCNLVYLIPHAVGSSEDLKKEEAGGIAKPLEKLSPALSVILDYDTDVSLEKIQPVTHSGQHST

Glutamate NMDA receptor = experiment: relative affinity against N-methyl-D-aspartate glutamate receptor in caudate using [3H](+)-MK-801 as radioligand; assay type: protein-complex assay
Summary of the method: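 Tubes incubated under the specified conditions, then filtered on glass-fibre filters and counted. Nonspecific binding taken as cpm bound with a saturating concentration of an established competing ligand. Reference drugs run in parallel as positive controls.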

[1] = biological target: Sodium-dependent dopamine transporter (Rattus norvegicus, UniProt P23977); experiment: relative affinity against dopamine transporter using WIN-35428 as radioligand; summary of the method: as §1
Sequence of Sodium-dependent dopamine transporter (P23977 whole entry): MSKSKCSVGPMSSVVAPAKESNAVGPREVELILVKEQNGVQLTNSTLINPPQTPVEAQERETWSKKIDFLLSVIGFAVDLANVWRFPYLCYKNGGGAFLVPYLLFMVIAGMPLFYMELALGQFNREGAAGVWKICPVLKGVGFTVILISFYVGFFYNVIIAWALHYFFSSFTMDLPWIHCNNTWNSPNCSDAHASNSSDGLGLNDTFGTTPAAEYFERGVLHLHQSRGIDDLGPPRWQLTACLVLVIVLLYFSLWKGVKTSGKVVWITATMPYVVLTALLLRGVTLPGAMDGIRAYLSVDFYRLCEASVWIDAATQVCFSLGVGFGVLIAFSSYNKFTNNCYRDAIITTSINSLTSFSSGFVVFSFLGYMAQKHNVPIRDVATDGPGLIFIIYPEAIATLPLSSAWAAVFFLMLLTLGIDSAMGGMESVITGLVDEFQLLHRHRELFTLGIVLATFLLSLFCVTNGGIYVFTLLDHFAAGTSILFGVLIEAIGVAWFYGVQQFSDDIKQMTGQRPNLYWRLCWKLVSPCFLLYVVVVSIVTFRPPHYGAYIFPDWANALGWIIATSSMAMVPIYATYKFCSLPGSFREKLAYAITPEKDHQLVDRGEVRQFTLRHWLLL

[2] = biological target: Sodium-dependent serotonin transporter (Rattus norvegicus, UniProt P31652); experiment: relative affinity against serotonin transporter using RTI-55 as radioligand; summary of the method: as §1
Sequence of Sodium-dependent serotonin transporter (P31652 whole entry): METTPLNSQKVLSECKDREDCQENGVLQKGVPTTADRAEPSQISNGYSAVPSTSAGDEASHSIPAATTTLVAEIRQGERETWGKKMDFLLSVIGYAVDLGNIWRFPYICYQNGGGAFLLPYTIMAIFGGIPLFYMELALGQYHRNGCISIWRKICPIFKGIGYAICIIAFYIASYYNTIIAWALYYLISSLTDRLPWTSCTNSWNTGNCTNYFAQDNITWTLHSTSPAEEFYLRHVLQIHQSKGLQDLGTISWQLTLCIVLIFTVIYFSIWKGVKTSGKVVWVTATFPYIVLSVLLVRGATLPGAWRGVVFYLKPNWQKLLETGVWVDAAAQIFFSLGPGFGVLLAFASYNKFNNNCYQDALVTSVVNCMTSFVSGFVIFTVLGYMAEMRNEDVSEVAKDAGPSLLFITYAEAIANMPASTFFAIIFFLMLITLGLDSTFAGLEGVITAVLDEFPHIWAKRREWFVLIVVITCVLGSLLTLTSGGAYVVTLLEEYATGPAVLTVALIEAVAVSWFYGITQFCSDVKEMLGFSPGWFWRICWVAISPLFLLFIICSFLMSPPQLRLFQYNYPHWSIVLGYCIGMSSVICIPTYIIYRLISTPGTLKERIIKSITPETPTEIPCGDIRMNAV

D(3) dopamine receptor = D(3) dopamine receptor (Rattus norvegicus, UniProt P19020); experiment: relative affinity against Dopamine receptor D3 in ventral striatum using [3H](+)-7-OH-DPAT as radioligand; assay type: tissue-based; summary of the method: as §1
Sequence of D(3) dopamine receptor (P19020 whole entry): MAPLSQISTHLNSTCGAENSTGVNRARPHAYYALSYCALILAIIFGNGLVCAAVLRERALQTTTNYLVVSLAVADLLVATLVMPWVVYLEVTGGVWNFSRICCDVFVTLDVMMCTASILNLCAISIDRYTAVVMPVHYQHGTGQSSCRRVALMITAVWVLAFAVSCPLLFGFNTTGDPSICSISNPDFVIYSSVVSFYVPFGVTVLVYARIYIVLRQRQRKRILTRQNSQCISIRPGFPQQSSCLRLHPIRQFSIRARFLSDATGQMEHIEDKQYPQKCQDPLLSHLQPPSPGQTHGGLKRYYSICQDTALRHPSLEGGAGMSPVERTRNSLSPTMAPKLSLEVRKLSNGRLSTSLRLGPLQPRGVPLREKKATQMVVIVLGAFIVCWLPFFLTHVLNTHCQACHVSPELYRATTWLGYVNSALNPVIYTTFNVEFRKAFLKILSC

[3] = biological target: Kappa-type opioid receptor (Rattus norvegicus, UniProt P34975); experiment: relative affinity against Opioid receptor kappa 1 in insular Ctx using [3H]U-69593 as radioligand
Sequence of Kappa-type opioid receptor (P34975 whole entry): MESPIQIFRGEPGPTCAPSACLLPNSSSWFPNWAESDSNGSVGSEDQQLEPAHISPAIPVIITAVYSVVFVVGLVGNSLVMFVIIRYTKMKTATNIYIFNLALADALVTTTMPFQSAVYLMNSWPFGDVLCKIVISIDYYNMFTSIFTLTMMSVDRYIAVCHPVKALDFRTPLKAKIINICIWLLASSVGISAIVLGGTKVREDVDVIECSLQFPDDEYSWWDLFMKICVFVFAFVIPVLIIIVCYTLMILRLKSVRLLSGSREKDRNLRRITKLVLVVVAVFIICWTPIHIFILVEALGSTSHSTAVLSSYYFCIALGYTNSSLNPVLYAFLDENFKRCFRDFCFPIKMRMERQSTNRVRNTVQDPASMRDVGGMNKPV

Sequence of Mu-type opioid receptor (P33535 whole entry): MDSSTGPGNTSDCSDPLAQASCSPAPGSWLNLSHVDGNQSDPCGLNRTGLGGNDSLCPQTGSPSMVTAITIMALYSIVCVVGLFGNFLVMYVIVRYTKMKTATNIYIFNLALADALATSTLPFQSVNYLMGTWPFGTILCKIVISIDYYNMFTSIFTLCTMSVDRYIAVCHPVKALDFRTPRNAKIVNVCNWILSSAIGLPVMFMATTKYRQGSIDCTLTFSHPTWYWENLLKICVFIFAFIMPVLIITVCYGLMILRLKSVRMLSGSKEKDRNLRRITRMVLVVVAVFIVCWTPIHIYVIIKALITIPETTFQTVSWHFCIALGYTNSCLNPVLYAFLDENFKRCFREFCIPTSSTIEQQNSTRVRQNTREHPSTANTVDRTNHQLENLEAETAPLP

CCN1CCc2c(sc3ccccc23)C(c2cccc(Br)c2)C1 (stereo not drawn)
IC50 (Mu-type opioid receptor): 5 µM
IC50 (D(2) dopamine receptor): 3.5 µM
IC50 (D(1A) dopamine receptor): 5 µM
IC50 (Glutamate NMDA receptor): 46.6 µM
IC50 [1]: 0.21 µM
IC50 [2]: 4.3 µM
IC50 (D(3) dopamine receptor): 2 µM
IC50 [3]: 12.5 µM

CCN1CCc2c(sc3ccccc23)C(c2ccccc2)C1 (stereo not drawn)
IC50 (Mu-type opioid receptor): 2.2 µM
IC50 (D(2) dopamine receptor): 5 µM
IC50 (D(1A) dopamine receptor): 3 µM
IC50 (Glutamate NMDA receptor): 42 µM
IC50 [1]: 0.14 µM
IC50 [2]: 0.3 µM
IC50 (D(3) dopamine receptor): 0.6 µM
IC50 [3]: 1.3 µM

CN1CCc2c([nH]c3ccccc23)C(c2ccccc2)C1 (stereo not drawn)
IC50 (Mu-type opioid receptor): 3.1 µM
IC50 (D(2) dopamine receptor): 27.2 µM
IC50 (D(1A) dopamine receptor): 20 µM
IC50 [1]: 0.18 µM
IC50 [2]: 0.19 µM
IC50 (D(3) dopamine receptor): 4.2 µM
IC50 [3]: 21.2 µM

CCN1CCc2c(sc3ccccc23)C(c2ccc(Cl)c(Cl)c2)C1 (stereo not drawn)
IC50 (Mu-type opioid receptor): 54.5 µM
IC50 (D(2) dopamine receptor): 5 µM
IC50 (D(1A) dopamine receptor): 70 µM
IC50 (Glutamate NMDA receptor): 81 µM
IC50 [1]: 0.25 µM
IC50 [2]: 1.2 µM
IC50 (D(3) dopamine receptor): 2 µM
IC50 [3]: 15.9 µM

CCN1CCc2c(sc3ccccc23)C(c2cccc([N+](=O)[O-])c2)C1 (stereo not drawn)
IC50 (Mu-type opioid receptor): 3.1 µM
IC50 (D(2) dopamine receptor): 3.1 µM
IC50 (D(1A) dopamine receptor): 5 µM
IC50 (Glutamate NMDA receptor): 32 µM
IC50 [1]: 0.25 µM
IC50 [2]: 1.1 µM
IC50 (D(3) dopamine receptor): 0.6 µM
IC50 [3]: 16.2 µM

COc1cc2c(cc1OC)C(c1ccccc1)CN(C)CC2 (stereo not drawn)
IC50 (D(1A) dopamine receptor): 0.491 µM

CC[C@@H]1CC2C[C@@H]3c4[nH]c5ccc(O)cc5c4CCN(C2)C13
IC50 (Mu-type opioid receptor): 0.16 µM
IC50 (D(2) dopamine receptor): > 10 µM
IC50 (D(1A) dopamine receptor): > 10 µM
IC50 (Glutamate NMDA receptor): 31.4 µM
IC50 [2]: 0.04 µM
IC50 (D(3) dopamine receptor): > 10 µM
IC50 [3]: 4.24 µM

CC[C@H]1C[C@@H]2C[C@H]3c4[nH]c5ccc(OC)cc5c4CCN(C2)[C@@H]13 [IBOGAINE]
IC50 (D(2) dopamine receptor): > 10 µM
IC50 (D(1A) dopamine receptor): > 10 µM
IC50 (Glutamate NMDA receptor): 5.2 µM
IC50 [1]: 4.11 µM
IC50 [2]: 0.59 µM
IC50 (D(3) dopamine receptor): > 10 µM

— ChEMBL document CHEMBL1131617 (J Med Chem, 1998)
